Data taken from ChEMBL document CHEMBL4024779, “Novel Terminal Bipheny-Based Diapophytoene Desaturases (CrtN) Inhibitors as Anti-MRSA/VISR/LRSA Agents with Reduced hERG Activity” (J Med Chem, 2018).
Changes are numbered by the printed parent chain. pIC50: −log10 of the molar value. Converted amounts (≈) assume the structure as drawn. The source made the active and inactive calls. The calls are words filed in the database; no cut-off is given here.

How the values were obtained:
Staphylococcus aureus [1] = test: Antibacterial activity against Staphylococcus aureus Newman after 24 hrs by broth dilution method; type: functional
[2] = biological target: T1, 4,4'-diapophytoene desaturase (4,4'-diaponeurosporene-forming) (Staphylococcus aureus (strain USA300)) (UniProt Q2FDU6); test: Inhibition of CrtN in methicillin-resistant Staphylococcus aureus LAC USA300 assessed as increase in H2O2-induced bacterial death by measuring survival rate preincubated for 24 hrs followed by H2O2 addition measured after 30 mins by serial dilution method (reference value: 29.0%)
T1 sequence (whole entry): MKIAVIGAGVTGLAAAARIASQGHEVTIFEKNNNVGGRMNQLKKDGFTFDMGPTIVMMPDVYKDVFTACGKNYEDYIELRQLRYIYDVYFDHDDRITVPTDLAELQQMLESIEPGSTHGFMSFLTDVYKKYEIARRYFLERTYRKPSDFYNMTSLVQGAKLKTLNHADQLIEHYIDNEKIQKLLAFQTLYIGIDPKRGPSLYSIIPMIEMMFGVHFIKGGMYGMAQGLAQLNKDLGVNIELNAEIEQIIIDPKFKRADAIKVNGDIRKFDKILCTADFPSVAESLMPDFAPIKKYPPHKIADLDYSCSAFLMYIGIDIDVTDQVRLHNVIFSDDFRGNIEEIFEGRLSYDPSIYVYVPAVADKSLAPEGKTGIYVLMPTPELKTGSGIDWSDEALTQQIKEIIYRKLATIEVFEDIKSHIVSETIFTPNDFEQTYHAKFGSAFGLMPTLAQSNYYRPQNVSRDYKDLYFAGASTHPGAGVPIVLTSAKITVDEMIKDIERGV
Method in brief: (§1)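 Bacteria pretreated with 1 µM inhibitor or mock; N-acetylcysteine-treated cells served as control. Cells then exposed to 1.5% H2O2, and percent survival determined.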

Staphylococcus aureus [3] = test: Chemo-sensitization activity in non-pigmented Staphylococcus aureus Newman assessed as increase in H2O2-induced bacterial death by measuring survival rate pre-incubated for 24 hrs followed by H2O2 addition measured after 30 mins by serial dilution method (reference value: 33.3%); type: functional
Method in brief: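 S. aureus Newman was pre-incubated with 1 µM compound, with N-acetylcysteine as antioxidant control, or mock-treated. Cells were then exposed to 1.5% H2O2. Percent bacterial survival was compared with the mock-treated culture.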

[4] = biological target: T2, 4,4'-diapophytoene desaturase (4,4'-diaponeurosporene-forming) (Staphylococcus aureus (strain MW2)) (UniProt Q8NUQ6); test: Inhibition of CrtN in methicillin-resistant Staphylococcus aureus USA400 MW2 assessed as increase in H2O2-induced bacterial death by measuring survival rate preincubated for 24 hrs followed by H2O2 addition measured after 30 mins by serial dilution method (reference value: 28.7%); details: Staphylococcus aureus subsp. aureus MW2; method in brief: as §1
T2 sequence (whole entry): T1 sequence (whole entry) with R500Q

[5] = biological target: T3, 4,4'-diapophytoene desaturase (4,4'-diaponeurosporene-forming) (Staphylococcus aureus (strain Mu50 / ATCC 700699)) (UniProt Q99R76); test: Inhibition of CrtN in methicillin-resistant Staphylococcus aureus Mu50 assessed as increase in H2O2-induced bacterial death by measuring survival rate at preincubated for 24 hrs followed by H2O2 addition measured after 30 mins by serial dilution method (reference value: 29.0%); details: Staphylococcus aureus subsp. aureus Mu50; method in brief: as §1
T3 sequence (whole entry): T1 sequence (whole entry)

Staphylococcus aureus [6] = test: In vivo anti-virulence activity against Staphylococcus aureus Mu50 infected in BALB/c mouse model assessed as reduction in bacterial load in kidney at 0.4 mg bid for 4.5 days administered […] 6 hrs post infection by serial dilution method relative to control; type: functional, organism-based
Staphylococcus aureus [7] = test: In vivo anti-virulence activity against methicillin-resistant Staphylococcus aureus LRSA56 infected in BALB/c mouse model assessed as reduction in bacterial load in heart at 0.4 mg bid for 3.5 days administered intraperitoneally 6 hrs post infection by serial dilution method relative to control; type: functional, organism-based
Method in brief: (§2)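 Mice were infected by retro-orbital injection with LRSA56 (5.0 × 10^7 CFU) or LRSA202 (7.0 × 10^7 CFU). Compound was given intraperitoneally 6 h after infection. […] Log10 CFU was counted in kidneys and hearts, with groups compared by two-tailed Mann-Whitney test.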

Staphylococcus aureus [8] = test: In vivo anti-virulence activity against methicillin-resistant Staphylococcus aureus LRSA202 infected in BALB/c mouse model assessed as reduction in bacterial load in heart at 0.4 mg bid for 3.5 days administered intraperitoneally 6 hrs post infection by serial dilution method relative to control; type: functional, organism-based; method in brief: as §2
Staphylococcus aureus [9] = test: In vivo anti-virulence activity against methicillin-resistant Staphylococcus aureus LRSA56 infected in BALB/c mouse model assessed as reduction in bacterial load in kidney at 0.4 mg bid for 3.5 days administered intraperitoneally 6 hrs post infection by serial dilution method relative to control; type: functional, organism-based; method in brief: as §2
Staphylococcus aureus [10] = test: In vivo anti-virulence activity against methicillin-resistant Staphylococcus aureus LRSA202 infected in BALB/c mouse model assessed as reduction in bacterial load in kidney at 0.4 mg bid for 3.5 days administered intraperitoneally 6 hrs post infection by serial dilution method relative to control; type: functional, organism-based; method in brief: as §2
Staphylococcus aureus [11] = test: In vivo anti-virulence activity against methicillin-resistant Staphylococcus aureus Mu50 infected in BALB/c mouse model assessed as reduction in bacterial load in heart at 0.4 mg bid for 4.5 days administered intraperitoneally 6 hrs post infection by serial dilution method; type: functional, organism-based
[12] = Aqueous solubility of compound after 24 hrs by HPLC method; type: physicochemical
[13] = biological target: T4, 4,4'-diapophytoene desaturase (4,4'-diaponeurosporene-forming) (Staphylococcus aureus (strain Mu50 / ATCC 700699), UniProt Q99R76); test: Inhibition of CrtN in methicillin-resistant Staphylococcus aureus Mu50 assessed as reduction in staphyloxanthin levels after 48 hrs by spectrophotometric method-based pigment inhibition assay; parameters: species or system Staphylococcus aureus subsp. aureus Mu50
T4 sequence (Q99R76 whole entry): T1 sequence (whole entry)

[14] = biological target: Voltage-gated inwardly rectifying potassium channel KCNH2 (Homo sapiens, UniProt Q12809); test: Inhibition of human ERG expressed in CHO cells at -80 mV holding potential after 3 mins by QPatch test; type: cell-based
Trichophyton rubrum = test: In vitro antifungal activity against Trichophyton rubrum after 7 days by serial dilution method; type: functional; details: 168 h
[15] = biological target: T5, 4,4'-diapophytoene desaturase (4,4'-diaponeurosporene-forming) (Staphylococcus aureus (strain USA300), UniProt Q2FDU6); test: Inhibition of CrtN in methicillin-resistant Staphylococcus aureus LAC USA300 assessed as reduction in staphyloxanthin levels after 48 hrs by spectrophotometric method-based pigment inhibition assay
T5 sequence (Q2FDU6 whole entry): T1 sequence (whole entry)

[16] = tested on: Trichophyton mentagrophytes; test: In vitro antifungal activity against Trichophyton mentagrophytes after 7 days by serial dilution method; type: functional; details: 168 h
[17] = biological target: T6, 4,4'-diapophytoene desaturase (4,4'-diaponeurosporene-forming) (Staphylococcus aureus (strain Newman), UniProt O07855); test: Inhibition of Staphylococcus aureus Newman 6His-tagged CrtN expressed in Escherichia coli BL21 (DE3)/pET28a::CrtN assessed as reduction in staphyloxanthin levels using diapophytoene as substrate after overnight incubation by spectrophotometric analysis; parameters: species or system Staphylococcus aureus subsp. aureus str. Newman
T6 sequence (O07855 whole entry): T1 sequence (whole entry)

[18] = Inhibition of CrtN in methicillin-resistant Staphylococcus aureus NRS271 assessed as reduction in staphyloxanthin levels after 48 hrs by spectrophotometric method-based pigment inhibition assay
Trichophyton verrucosum = test: In vitro antifungal activity against Trichophyton verrucosum after 7 days by serial dilution method; type: functional; details: 168 h
Nannizzia gypsea = test: In vitro antifungal activity against Microsporum gypseum after 7 days by serial dilution method; type: functional; details: 168 h
[19] = biological target: T7, 4,4'-diapophytoene desaturase (4,4'-diaponeurosporene-forming) (Staphylococcus aureus (strain MW2), UniProt Q8NUQ6); test: Inhibition of CrtN in methicillin-resistant Staphylococcus aureus USA400 MW2 assessed as reduction in staphyloxanthin levels after 48 hrs by spectrophotometric method-based pigment inhibition assay; parameters: species or system Staphylococcus aureus subsp. aureus MW2
T7 sequence (Q8NUQ6 whole entry): T1 sequence (whole entry) with R500Q

Staphylococcus aureus [20] = test: In vivo anti-virulence activity against methicillin-resistant Staphylococcus aureus LRSA202 infected in BALB/c mouse model assessed as reduction in bacterial load in kidney at 0.1 mg bid for 3.5 days administered intraperitoneally 6 hrs post infection by serial dilution method relative to control; type: functional, organism-based; method in brief: as §2
Staphylococcus aureus [21] = test: In vivo anti-virulence activity against Staphylococcus aureus NRS271 infected in BALB/c mouse model assessed as reduction in bacterial load in kidney at 0.4 mg bid for 4.5 days administered orally 6 hrs post infection by serial dilution method relative to control; type: functional, organism-based
Staphylococcus aureus [22] = test: In vivo anti-virulence activity against methicillin-resistant Staphylococcus aureus LRSA202 infected in BALB/c mouse model assessed as reduction in bacterial load in heart at 0.1 mg bid for 3.5 days administered intraperitoneally 6 hrs post infection by serial dilution method relative to control; type: functional, organism-based; method in brief: as §2
Staphylococcus aureus [23] = test: In vivo anti-virulence activity against methicillin-resistant Staphylococcus aureus NRS271 infected in BALB/c mouse model assessed as reduction in bacterial load in heart at 0.4 mg bid for 4.5 days administered intraperitoneally 6 hrs post infection by serial dilution method; type: functional, organism-based
Liver = test: In-vitro intrinsic clearance in human liver microsomes at 2 uM after 60 mins in presence of NADPH by LC-MS/MS method; type: ADME, microsome; details: 1 h
[24] = Half life in human liver microsomes at 2 uM after 60 mins in presence of NADPH by LC-MS/MS method; type: ADME, microsome; details: liver microsomes
[25] = biological target: 4,4'-diapophytoene synthase (Staphylococcus aureus, UniProt A9JQL9); test: Inhibition of CrtM in Staphylococcus aureus assessed as reduction in staphyloxanthin levels after 72 hrs by spectrophotometric method
Chain of 4,4'-diapophytoene synthase (A9JQL9 whole entry): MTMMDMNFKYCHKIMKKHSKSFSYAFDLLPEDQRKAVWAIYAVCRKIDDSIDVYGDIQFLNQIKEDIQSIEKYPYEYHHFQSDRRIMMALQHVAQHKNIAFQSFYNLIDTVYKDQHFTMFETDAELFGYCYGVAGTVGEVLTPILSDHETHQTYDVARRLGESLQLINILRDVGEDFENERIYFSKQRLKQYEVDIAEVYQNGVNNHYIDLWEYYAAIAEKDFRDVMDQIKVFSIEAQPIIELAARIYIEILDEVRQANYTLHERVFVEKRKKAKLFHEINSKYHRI

Chain of Voltage-gated inwardly rectifying potassium channel KCNH2 (Q12809 whole entry): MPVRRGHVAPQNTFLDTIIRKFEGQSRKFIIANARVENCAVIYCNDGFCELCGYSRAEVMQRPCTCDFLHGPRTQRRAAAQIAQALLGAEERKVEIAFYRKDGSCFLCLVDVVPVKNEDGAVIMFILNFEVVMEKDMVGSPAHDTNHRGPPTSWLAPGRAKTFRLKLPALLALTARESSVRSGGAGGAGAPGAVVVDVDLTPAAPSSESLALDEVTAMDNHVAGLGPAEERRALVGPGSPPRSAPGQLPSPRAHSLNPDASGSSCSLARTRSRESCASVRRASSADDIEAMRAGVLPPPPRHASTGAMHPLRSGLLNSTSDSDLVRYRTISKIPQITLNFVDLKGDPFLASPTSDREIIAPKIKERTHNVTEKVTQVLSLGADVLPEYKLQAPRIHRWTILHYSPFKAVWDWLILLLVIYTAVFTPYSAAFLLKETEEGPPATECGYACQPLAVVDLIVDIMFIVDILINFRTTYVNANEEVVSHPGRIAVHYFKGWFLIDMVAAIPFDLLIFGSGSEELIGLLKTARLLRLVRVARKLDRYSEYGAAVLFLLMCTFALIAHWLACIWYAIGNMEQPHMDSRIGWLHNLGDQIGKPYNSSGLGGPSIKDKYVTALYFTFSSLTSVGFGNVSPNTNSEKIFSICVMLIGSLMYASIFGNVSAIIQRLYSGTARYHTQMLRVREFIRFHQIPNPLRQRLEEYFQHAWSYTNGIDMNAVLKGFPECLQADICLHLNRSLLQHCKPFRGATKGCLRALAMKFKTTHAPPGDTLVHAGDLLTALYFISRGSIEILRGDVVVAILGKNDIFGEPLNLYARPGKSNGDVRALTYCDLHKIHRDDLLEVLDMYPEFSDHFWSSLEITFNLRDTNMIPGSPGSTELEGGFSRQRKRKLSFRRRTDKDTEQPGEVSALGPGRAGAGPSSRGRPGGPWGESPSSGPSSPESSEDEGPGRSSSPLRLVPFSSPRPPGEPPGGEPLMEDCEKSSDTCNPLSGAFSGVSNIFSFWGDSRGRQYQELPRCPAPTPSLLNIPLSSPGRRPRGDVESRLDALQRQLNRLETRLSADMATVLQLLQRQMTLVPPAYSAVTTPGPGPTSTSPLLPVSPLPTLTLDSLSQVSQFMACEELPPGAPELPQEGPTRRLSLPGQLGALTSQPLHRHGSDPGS

Work on `CC[C@H]1OC(=O)[C@H](C)[C@@H](O[C@H]2C[C@@](C)(OC)[C@@H](O)[C@H](C)O2)[C@H](C)[C@@H](O[C@@H]2O[C@H](C)C[C@H](N(C)C)[C@H]2O)[C@](C)(O)C[C@@H](C)C(=O)[C@H](C)[C@@H](O)[C@]1(C)O` [ERYTHROMYCIN] yielded an MIC (Staphylococcus aureus [1]; Staphylococcus aureus, Newman, 24 h, read-out: MIC) of 0.125 µg/mL (≈ 0.17 µM).
With `CC(=O)N[C@@H](CS)C(=O)O` [ACETYLCYSTEINE] the Survival [2] was 52%, the Survival (Staphylococcus aureus [3]) was 51.3% and the Survival [4] was 54.3%. For the same molecule, the Survival [5] was 53%.
For `CN[C@H](CC(C)C)C(=O)N[C@H]1C(=O)N[C@@H](CC(N)=O)C(=O)N[C@H]2C(=O)N[C@H]3C(=O)N[C@H](C(=O)N[C@H](C(=O)O)c4cc(O)cc(O)c4-c4cc3ccc4O)[C@H](O)c3ccc(c(Cl)c3)Oc3cc2cc(c3O[C@@H]2O[C@H](CO)[C@@H](O)[C@H](O)[C@H]2O[C@H]2C[C@](C)(N)[C@H](O)[C@H](C)O2)Oc2ccc(cc2Cl)[C@H]1O`, the Activity (Staphylococcus aureus [6]) was “Active”, the Activity (Staphylococcus aureus [7]) was “Active” and the Activity (Staphylococcus aureus [8]) was “Active”. For the same molecule, the Activity (Staphylococcus aureus [9]) was “Active”, the Activity (Staphylococcus aureus [10]) was “Active” and the Activity (Staphylococcus aureus [11]) was “Active”.
Work on `CN(C/C=C/c1ccc(C(F)(F)F)cc1)Cc1cccc2ccoc12.Cl` yielded a solubility at 24 h [12] of 10000 µg/mL, a pIC50 [13] of 9.40 and a pIC50 [14] of 5.43. The MIC80 (Trichophyton rubrum) was 16 µg/mL, the pIC50 [15] was 8.26 and the MIC80 [16] was > 64 µg/mL. The pIC50 [17] was 6.52, the pIC50 [18] was 8.17 and the MIC80 (Trichophyton verrucosum) was > 64 µg/mL. For the same molecule, the MIC80 (Nannizzia gypsea) was 32 µg/mL and the pIC50 [19] was 8.47.
With `CC(=O)NC[C@H]1CN(c2ccc(N3CCOCC3)c(F)c2)C(=O)O1` the Activity (Staphylococcus aureus [20]) was “Active”, the Activity (Staphylococcus aureus [6]) was “Active” and the Activity (Staphylococcus aureus [8]) was “Active”. The Activity (Staphylococcus aureus [21]) was “Active”, the Activity (Staphylococcus aureus [10]) was “Active” and the Activity (Staphylococcus aureus [11]) was “Active”. For the same molecule, the Activity (Staphylococcus aureus [22]) was “Active” and the Activity (Staphylococcus aureus [23]) was “Active”.
`Cc1ncc2n1-c1ccc(Cl)cc1C(c1ccccc1F)=NC2` [MIDAZOLAM] gave a CLH (Liver) of 330 µL/min/mg and a half-life at 2 µM [24] of 4.2 min.
Work on `OO` [HYDROGEN PEROXIDE] yielded an MIC (Staphylococcus aureus [1]) of 0.15%.
Work on `O=P(O)(O)C(CCCc1cccc(Oc2ccccc2)c1)S(=O)(=O)O` (centres undefined) yielded a pIC50 [25] of 6.96.
